Bioassay records deposited in PubChem by several laboratories.
Sampled rows, rich in hits. Any-hit rate of the full collection: about 4.8%.
Mot1-301 SUMO: inhibitors of SUMOylation pathway: yeast Mot1-301 growth rescue; S. cerevisiae Mot1-301 growth rescue, ATP luminescence, 38.5C; percent above DMSO median, 100 means doubled; growth rescue, % at 18.8 µM; actives 1% (n = 320,000); AID 2716;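 active = every valid replicate shows activation above 250% relative to neutral control wells; inactive = the rest, any valid replicate at or below 250%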
CSC inhib: blocks cancer stem cells; AID 2717; inhibition, % at 7.5 µM; cancer stem cell-like cells viability, luminescence; actives 1.1% (n = 300,000); in the data active = inhibition above about 75%; inconclusive = no clear call, values can overlap the other calls; tested in HMLE shEcad cells
T cruzi repl: blocks replication of Trypanosoma cruzi | T. cruzi beta-gal in NIH3T3, luminescence, 90 h | inhibition, % (no concentration beside the values) | actives 1.4% (n = 300,000) | AID 1885;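 active = mean inhibition across valid replicates above about 55%, limit read from the data; inconclusive = mean below that limit but half or more replicates reach it; inactive = mean below it, under half of replicates reach it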;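 note: signal also drops with host cell toxicity which is not excluded here; higher percent means less beta-gal luminescence so fewer parasites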
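System: NIH/3T3 fibroblasts plus reporter T. cruzi. Medium: DMEM plus 2% FBS. Probe or stimulus: 5000 reporter trypomastigotes per well. Compound: single 50 nL compound addition per well in DMSO. Incubation: co-culture of at least 90 h after 3 h attachment. Detection: GalScreen β-gal luminescence, detergent lysis, 60 min. Evaluation: parasite load inhibition, %.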
WT yeast gro inh: growth inhibition of WT yeast, mitochondrial fusion screen; inhibition, % at 10 µM; mitochondrial fusion phenotypic screen, WT strain; actives 2.1% (n = 190,000); in the data active = inhibition above about 58%; tested in S. cerevisiae
Beta apoptosis: beta cell apoptosis inhibition; INS-1E cytokine-induced death, ATP luminescence, 48 h; percent of positive-control rescue, neutral wells zero; protection from apoptosis, % (concentration not given with the values); actives 0.8% (n = 300,000); AID 435005;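 active = Every replicate reaches about 75%, or at least half do and their mean reaches it too, limit read from the data; inconclusive = At least half of replicates reach the limit but their mean does not; inactive = Under half of replicates reach the limit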;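 note: higher means more ATP so stronger rescue from cytokine killing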
Efflux pump inh: antifungal efflux pump inhibition, Nile Red retention. AID 485275. actives 0.44% (n = 330,000). S. cerevisiae Candida pump triplex. inhibition, % at 10 µM;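 active = plate passing quality check with inhibition over a set limit, or well fluorescence over plate mean plus 4 SD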;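 note: Nile Red retained in pooled yeast measured as flow cytometry median fluorescence; higher means more Nile Red kept so more efflux inhibition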
Yeast cmpd fluor: flagged as fluorescent in efflux inhibitor counter-screen. shares compounds with Efflux pump inh. S. cerevisiae AD/pABC3, compound fluorescence, flow cytometry. fluorescence ratio to DMSO, % at 10 µM. actives 4% (n = 1,700). AID 588517;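 active = fluorescence ratio to DMSO above its plate's cutoff, the plate mean ratio plus 5 SD, cut at about 210% in these data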;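 note: unstained yeast with no Nile Red so the signal is compound autofluorescence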
Mdr1 pump inh: blocks the Candida albicans Mdr1 efflux pump in yeast; shares compounds with Efflux pump inh; S. cerevisiae AD/CaMDR1, Nile Red efflux, flow cytometry; inhibition, % at 10 µM; actives 1% (n = 1,700); in the data active = inhibition above about 26%;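 note: higher means more Nile Red retained so more efflux inhibition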
Cdr2 pump inh: blocks the Candida albicans Cdr2 efflux pump in yeast | shares compounds with Efflux pump inh | S. cerevisiae AD/CaCDR2, Nile Red retention, flow cytometry | Nile Red retention ratio vs DMSO, % at 10 µM | actives 4% (n = 1,700); in the data active = Nile Red retention ratio vs DMSO above about 190%;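 note: higher ratio means more blocking of Cdr2 efflux of the dye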
Cdr1 pump inh: Candida Cdr1 efflux pump inhibition | S. cerevisiae AD/CaCDR1, Nile Red efflux, flow cytometry | inhibition, % at 10 µM | actives 1% (n = 1,700) | AID 588522 | shares compounds with Efflux pump inh;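 active = inhibition above the screen-wide mean plus twice its standard deviation, cut at about 32% in these data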
Large screens that a line does not name were inactive (follow-up assays come after a bar, where shown).

CCCCn1c(N)c(N(CC(C)C)C(=O)CSC(C)C(=O)Nc2cc(C)on2)c(=O)[nH]c1=O (stereo not given)	none (no result: WT yeast gro inh)
CCCCCCCCCCOC(=O)Cn1c(COc2cccc(C)c2)[n+](C)c2ccccc21	CSC inhib 169, T cruzi repl 58, Beta apoptosis 99, Efflux pump inh 1.0 (no result: WT yeast gro inh) | Yeast cmpd fluor inactive | Mdr1 pump inh inactive | Cdr2 pump inh inactive | Cdr1 pump inh inactive
O=C(Nc1cccc(S(=O)(=O)NC2=NCCC2)c1)c1ccc(=O)[nH]c1	none (no result: T cruzi repl, WT yeast gro inh)
Cc1ccc(S(=O)(=O)c2nc(Nc3ccccc3N3CCOCC3)sc2Cl)cc1	Efflux pump inh 7.5 | Yeast cmpd fluor inactive | Mdr1 pump inh inactive | Cdr2 pump inh inactive | Cdr1 pump inh inactive
COCCN1C(=O)/C(=C/c2ccc(N3CCCC3)cc2C)SC1=S	Efflux pump inh 2.2 | Yeast cmpd fluor 318 | Mdr1 pump inh inactive | Cdr2 pump inh inactive | Cdr1 pump inh inactive
COc1ccc(-c2cc(=O)[nH]c(N3CCN(Cc4ccccc4)CC3)n2)cc1	none (no result: WT yeast gro inh)
CCC(CC)c1nnc(NC(=O)C2CSC3(C)CCC(=O)N23)s1 (stereo not given)	none (no result: WT yeast gro inh)
c1csc(-c2nc3c4ccccc4c4ccccc4c3[nH]2)c1	WT yeast gro inh 80, Efflux pump inh 0.4 | Yeast cmpd fluor inactive | Mdr1 pump inh inactive | Cdr2 pump inh inactive | Cdr1 pump inh inactive
CCOc1ccc(CNCCc2ccc(S(N)(=O)=O)cc2)cc1	none (no result: Beta apoptosis)
O=C(Oc1c(-c2ccccc2)c(=O)n2c3c(cccc13)CC2)c1ccc(Cl)cc1	none (no result: WT yeast gro inh) | Yeast cmpd fluor inactive | Mdr1 pump inh inactive | Cdr2 pump inh inactive | Cdr1 pump inh inactive
COc1cc(-c2ccccc2)nc(N)n1	none
Cc1cc(Cl)ccc1OCC(=O)NCCC(=O)O	none
COc1ccc(CCNC(=O)C2CCN(S(=O)(=O)N3CCC4(CC3)OCCO4)CC2)cc1OC	Efflux pump inh 1.3 | Yeast cmpd fluor inactive | Mdr1 pump inh inactive | Cdr2 pump inh inactive | Cdr1 pump inh inactive
CCOC(=O)c1c(/N=C/N(C)C)sc(/C=N/Nc2ccccc2)c1-c1ccc(Cl)cc1	Efflux pump inh 0.6 | Yeast cmpd fluor inactive | Mdr1 pump inh inactive | Cdr2 pump inh inactive | Cdr1 pump inh inactive
Cc1ncc(C(=O)O)c(C(=O)O)c1N	Efflux pump inh 5.5 (no result: WT yeast gro inh) | Yeast cmpd fluor inactive | Mdr1 pump inh inactive | Cdr2 pump inh inactive | Cdr1 pump inh inactive
Cc1cccc(NC(=O)c2nc[nH]c2C(=O)N[C@H](C)c2ccccc2)c1	CSC inhib inconclusive, Efflux pump inh 0.9 (no result: T cruzi repl, WT yeast gro inh) | Yeast cmpd fluor inactive | Mdr1 pump inh inactive | Cdr2 pump inh inactive | Cdr1 pump inh inactive
CC/C(O)=C(\C#N)c1nnc2n1CCCCC2	Efflux pump inh 6.7 | Yeast cmpd fluor inactive | Mdr1 pump inh inactive | Cdr2 pump inh inactive | Cdr1 pump inh inactive
CCN(CC)c1ccc(/C=C/C(=O)c2cccnc2)cc1	Efflux pump inh 69 | Yeast cmpd fluor inactive | Mdr1 pump inh inactive | Cdr2 pump inh inactive | Cdr1 pump inh inactive
C#CCNC(=O)C1=C[C@H](c2ccccc2)[C@@H](CCCO)[C@H](OCC)O1	none
COc1cc(/C=C/C(=O)OCC(=O)NCC2CCCO2)ccc1OCC#N (stereo not given)	Efflux pump inh 6.5 | Yeast cmpd fluor inactive | Mdr1 pump inh inactive | Cdr2 pump inh inactive | Cdr1 pump inh inactive
Cc1nc2sc(C(c3cccc(F)c3)N3CCC(O)CC3)c(O)n2n1 (stereo not given)	none
CC(C)(C)NC(=O)NCc1cccnc1	none (no result: WT yeast gro inh)
Cc1cc(NS(=O)(=O)c2ccc(NC(=O)C(CC(C)C)N3C(=O)c4ccccc4C3=O)cc2)nc(C)n1 (stereo not given)	Efflux pump inh 0.9 | Yeast cmpd fluor inactive | Mdr1 pump inh inactive | Cdr2 pump inh inactive | Cdr1 pump inh inactive
CCOCCCn1c(=S)[nH]c2cc(C(=O)NCCc3ccccc3)ccc2c1=O	none (no result: WT yeast gro inh)
CS(=O)(=O)Nc1ccc(C(=O)Nc2ccc(S(=O)(=O)N3CCCC3)cc2)cc1	none
CN(C)S(=O)(=O)c1ccc(N2CCCC2)c(C(=O)Nc2nc3c(ccc4ccccc43)s2)c1	Efflux pump inh 1.9 | Yeast cmpd fluor inactive | Mdr1 pump inh inactive | Cdr2 pump inh inactive | Cdr1 pump inh inactive
O=C(COc1ccc([N+](=O)[O-])cc1)Nc1cc(S(=O)(=O)N2CCCCC2)ccc1N1CCCCC1	none (no result: WT yeast gro inh)
Cc1ccc(O)c(C(=O)c2cnc3c(c2)CN(CCC(C)C)C(=O)N3)c1	Efflux pump inh 0.6 | Yeast cmpd fluor inactive | Mdr1 pump inh inactive | Cdr2 pump inh inactive | Cdr1 pump inh inactive
COc1ccc2[nH]cc(C(=O)CN3CCC(C)CC3)c2c1	Efflux pump inh 8.2 | Yeast cmpd fluor inactive | Mdr1 pump inh inactive | Cdr2 pump inh inactive | Cdr1 pump inh inactive
CCCOc1ccc(/C=C/c2[nH]c(=O)[nH]c(=O)c2[N+](=O)[O-])cc1OCC	none (no result: WT yeast gro inh)
O=C(CSc1nc2c(sc3ccccc32)c(=O)n1CCc1ccccc1)NCc1ccco1	Efflux pump inh 1.5 (no result: Beta apoptosis) | Yeast cmpd fluor inactive | Mdr1 pump inh inactive | Cdr2 pump inh inactive | Cdr1 pump inh inactive
N#Cc1c(-c2ccccc2)cc(-c2cccs2)nc1SCC(=O)O	Efflux pump inh 1.3 (no result: WT yeast gro inh) | Yeast cmpd fluor inactive | Mdr1 pump inh inactive | Cdr2 pump inh inactive | Cdr1 pump inh inactive
CCC(C)(C)n1nnnc1C(c1ccncc1)N1CCN(c2cccc(OC)c2)CC1 (stereo not given)	none
O=C(Cc1ccc(Cl)cc1)c1c[nH]c(C(=O)NCCCn2ccnc2)c1	Efflux pump inh 0.6 | Yeast cmpd fluor inactive | Mdr1 pump inh inactive | Cdr2 pump inh inactive | Cdr1 pump inh inactive
Cn1ccc(C(=O)Nc2sc3c(c2C#N)CCC3)n1	none (no result: WT yeast gro inh) | Yeast cmpd fluor inactive | Mdr1 pump inh inactive | Cdr2 pump inh inactive | Cdr1 pump inh inactive
COCCCn1c(SCC(=O)O)nc2cc(OC)c(OC)cc2c1=N	none (no result: Beta apoptosis)
Cc1cc2oc(=O)cc(CN3CCCCC3C)c2c(C)c1Cl (stereo not given)	none
CC1(C)CCC[C@]2(C)[C@H]3CC(=O)O[C@]3(C)CC[C@@H]12	none (no result: WT yeast gro inh)
CN(C)S(=O)(=O)Nc1ccc(NS(=O)(=O)N(C)C)c(S(=O)(=O)c2ccccc2)c1	Efflux pump inh 0.7 | Yeast cmpd fluor inactive | Mdr1 pump inh inactive | Cdr2 pump inh inactive | Cdr1 pump inh inactive
CC1CCCN(CC(=O)Nc2cc(S(=O)(=O)N3CCOCC3)ccc2N2CCCC2)C1 (stereo not given)	none (no result: CSC inhib, T cruzi repl, WT yeast gro inh)
O=C(CN1CCCCC1)Nc1cccc(Cl)c1	none
